Tests used:
[1] = tested on: Rattus norvegicus; test: Antiallergic activity in Sprague-Dawley CD rat assessed as inhibition of passive anaphylaxis-induced hind paw edema at 30 mg/kg, ip relative to control; format: functional; conditions: route intraperitoneal; for inhibition in vivo at 30 mg/kg: Rattus norvegicus, Sprague-Dawley CD, ip
Method in brief: (§1)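 Passive anaphylaxis (reaginic antibody) induced in rat hind paw: serum with reaginic antibody injected into left hind paw; antigen given intravenously 24 h later. Paw volume measured by mercury displacement; activity read as inhibition of paw edema versus controls. Test compounds given ip or po. Inhibition of 35% or more considered significant by Student's t test (p < 0.05).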

[2] = tested on: Rattus norvegicus; test: Antiallergic activity in Sprague-Dawley CD rat assessed as inhibition of passive anaphylaxis-induced hind paw edema at 10 mg/kg, ip relative to control; format: functional; conditions: route intraperitoneal; for inhibition in vivo at 10 mg/kg: Rattus norvegicus, Sprague-Dawley CD, ip; method in brief: as §1
[3] = tested on: Rattus norvegicus; test: Antiallergic activity in Sprague-Dawley CD rat assessed as inhibition of passive anaphylaxis-induced hind paw edema at 30 mg/kg, po relative to control; format: functional; conditions: for inhibition in vivo at 30 mg/kg: Rattus norvegicus, Sprague-Dawley CD, po; method in brief: as §1
[4] = tested on: Rattus norvegicus; test: Antiallergic activity in Sprague-Dawley CD rat assessed as inhibition of passive anaphylaxis-induced hind paw edema at 100 mg/kg, po relative to control; format: functional; conditions: for inhibition in vivo at 100 mg/kg: Rattus norvegicus, Sprague-Dawley CD, po; method in brief: as §1
[5] = tested on: Rattus norvegicus; test: Antiallergic activity in Sprague-Dawley CD rat passive anaphylaxis model assessed as hind paw edema volume at 10 mg/kg, ip relative to control; format: functional; conditions: route intraperitoneal; method in brief: as §1
[6] = tested on: Rattus norvegicus; test: Antiallergic activity in Sprague-Dawley CD rat assessed as inhibition of passive anaphylaxis-induced hind paw edema at 5 mg/kg, ip relative to control; format: functional; conditions: route intraperitoneal; method in brief: as §1
[7] = tested on: Rattus norvegicus; test: Antiallergic activity in Sprague-Dawley CD rat passive anaphylaxis model assessed as hind paw edema volume at 30 mg/kg, po relative to control; format: functional; method in brief: as §1
[8] = tested on: Rattus norvegicus; test: Antiallergic activity in Sprague-Dawley CD rat passive anaphylaxis model assessed as hind paw edema volume at 5 mg/kg, ip relative to control; format: functional; conditions: route intraperitoneal; method in brief: as §1
[9] = Inhibition of guinea pig lung PDE assessed as cyclic AMP level; design: species or system Cavia porcellus
Method in brief: (§2)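 PDE from beef heart or guinea pig lung assayed by earlier-described methods; protein measured by Lowry method. IC50 taken from a plot of percent inhibition vs log inhibitor concentration, as the concentration giving 50% reduction in reaction velocity relative to uninhibited controls.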

[10] = tested on: Rattus norvegicus; test: Antiallergic activity in Sprague-Dawley CD rat assessed as inhibition of passive anaphylaxis-induced hind paw edema at 2 mg/kg, ip relative to control; format: functional; conditions: route intraperitoneal; method in brief: as §1
[11] = tested on: Rattus norvegicus; test: Antiallergic activity in Sprague-Dawley CD rat passive anaphylaxis model assessed as hind paw edema volume at 2 mg/kg, ip relative to control; format: functional; conditions: route intraperitoneal; method in brief: as §1
[12] = tested on: Rattus norvegicus; test: Antiallergic activity in Sprague-Dawley CD rat assessed as inhibition of passive anaphylaxis-induced hind paw edema at 3 mg/kg, po relative to control; format: functional; method in brief: as §1
[13] = tested on: Rattus norvegicus; test: Antiallergic activity in Sprague-Dawley CD rat assessed as inhibition of passive anaphylaxis-induced hind paw edema at 10 mg/kg, po relative to control; format: functional; method in brief: as §1
[14] = tested on: Rattus norvegicus; test: Antiallergic activity in Sprague-Dawley CD rat passive anaphylaxis model assessed as hind paw edema volume at 10 mg/kg, po relative to control; format: functional; method in brief: as §1
[15] = Inhibition of beef heart PDE assessed as cyclic AMP level; design: species or system Bos taurus; method in brief: as §2
[16] = tested on: Rattus norvegicus; test: Antiallergic activity in Sprague-Dawley CD rat passive anaphylaxis model assessed as hind paw edema volume at 3 mg/kg, po relative to control; format: functional; method in brief: as §1
[17] = organism: Cavia porcellus; test: Stimulation of guinea pig lung adenylate cyclase activity at 1 x 10^-4 M after 15 mins relative to control
[18] = tested on: Serum; test: Drug metabolism in serum of Sprague-Dawley CD rat passive anaphylaxis model at 0.23 mmol/kg, iv; format: ADME, cell-free
Method in brief: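 Rats given an iv bolus of 0.23 mmol/kg. Serum separated by centrifugation and stored frozen. Drug-derived material in serum quantified over time by UV measurement of 2-aminotropone. For 14C-labelled ester (label in ethyl group or oxalyl carbonyls), radioactivity counted in 0.2 mL serum after tissue-solubiliser digestion and scintillation fluid addition.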

[19] = tested on: Rattus norvegicus; test: Antiallergic activity in Sprague-Dawley CD rat assessed as inhibition of passive anaphylaxis-induced hind paw edema at 3 mg/kg, ip relative to control; format: functional; conditions: Rattus norvegicus, Sprague-Dawley CD, ip, route intraperitoneal; method in brief: as §1
[20] = tested on: Rattus norvegicus; test: Antiallergic activity in Sprague-Dawley CD rat passive anaphylaxis model assessed as hind paw edema volume at 3 mg/kg, ip relative to control; format: functional; conditions: route intraperitoneal; method in brief: as §1
[21] = tested on: Rattus norvegicus; test: Antiallergic activity in Sprague-Dawley CD rat assessed as inhibition of passive anaphylaxis-induced hind paw edema at 1 mg/kg, ip relative to control; format: functional; conditions: route intraperitoneal; method in brief: as §1
[22] = tested on: Rattus norvegicus; test: Antiallergic activity in Sprague-Dawley CD rat passive anaphylaxis model assessed as hind paw edema volume at 1 mg/kg, ip relative to control; format: functional; conditions: route intraperitoneal; method in brief: as §1
[23] = Rattus norvegicus, Sprague-Dawley CD, po

Structure (SMILES)	inhibition in vivo at 30 mg/kg [1]	inhibition in vivo at 10 mg/kg [2]	inhibition in vivo at 30 mg/kg [3]	inhibition in vivo at 100 mg/kg [4]	further results
CCOC(=O)C(=O)Nc1ccc(O)c(=O)cc1	10%				
CCOC(=O)C(=O)Nc1ccccc(OC)c1=O	52%	24%	59%	56%	
CCOC(=O)C(=O)Nc1ccc(Cl)ccc1=O	27%			25%	
O=C([O-])C(=O)Nc1cccccc1=O.[K+]					Activity [5]: 0.36 mL; inhibition in vivo at 5 mg/kg [6]: 46%; Activity [7]: 0.44 mL; inhibition (INH) [2]: 70%; Activity [8]: 0.69 mL; inhibition (INH) [3]: 53%; inhibition (INH) [1]: 75%; IC50 [9]: 5 mM; inhibition in vivo at 2 mg/kg [10]: 46%; inhibition (INH) [4]: 68%; Activity [11]: 0.69 mL; inhibition (INH) [12]: 35%; inhibition (INH) [13]: 31%; Activity [14]: 0.66 mL; IC50 [15]: 5.1 mM; Activity [16]: 0.61 mL
O=C(O)C(=O)Nc1cccccc1=O					Activity [17]: 2%
CCOC(=O)C(=O)Nc1ccccc(N(C)S(=O)(=O)c2ccc(C)cc2)c1=O	32%		3%	0%	
CCOC(=O)COC(=O)C(=O)Nc1cccccc1=O		69%	31%	64%	
CCOC(=O)C(=O)Nc1ccccc(Oc2ccccc2)c1=O	16%			9%	
NNC(=O)C(=O)Nc1cccccc1=O	78%	64%	41%	78%	
O=C(O)COC(=O)C(=O)Nc1cccccc1=O	93%	66%	45%	50%	
Cn1c(=O)c2nc[nH]c2n(C)c1=O [THEOPHYLLINE]					IC50 [9]: 1.47 mM; IC50 [15]: 0.515 mM
CC(C)(C)OC(=O)C(=O)Nc1cccccc1=O	79%		47%	82%	
Nc1cccccc1=O					Drug metabolism [18]: metabolite_detected
CCOC(=O)C(=O)Nc1ccccc(O)c1=O	61%	5%		0%	
COc1cccc2c(=O)c(CO)coc12	98%	70%	53%	83%	Activity [5]: 0.32 mL; inhibition in vivo at 3 mg/kg [19]: 39%; Activity [20]: 0.68 mL; inhibition in vivo at 1 mg/kg [21]: 14%; Activity [7]: 0.63 mL; inhibition in vivo at 3 mg/kg [12, 23]: 15%; inhibition in vivo at 10 mg/kg [13, 23]: 44%; Activity [22]: 1 mL; Activity [14]: 0.74 mL; Activity [16]: 1.13 mL
CCOC(=O)C(=O)Nc1ccccc(C)c1=O	60%	40%	6%	34%	
CC(C)OC(=O)C(=O)Nc1cccccc1=O	96%	76%	63%	72%	
CCOC(=O)C(=O)Nc1ccccc(Br)c1=O	52%			0%	

— ChEMBL document CHEMBL3244005, “Troponoids. 3. Synthesis and antiallergy activity of N-troponyloxamic acid esters” (J Med Chem, 1979)
